The values below come from the array DNA melting data of Ke et al. (doi:10.1101/2024.01.08.574731).

A short description of data set [1]: melting temperature; fluorescence melt of hairpins on a sequencing array, two-state fit, raised by 9.35 °C to match UV melts. Conditions: sodium 0.088 M. In a few lines: (§1)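 Bootstrapped two-state fits yielded melting temperature and folding enthalpy for library hairpins. Cy3 fluorescence, with annealed Cy3 and quencher oligos, was imaged on a sequenced MiSeq flow cell in 50 mM Na-HEPES pH 8.0, 25 mM NaCl in 2.5 °C steps up to 60 °C, and normalised to pre-quench Cy3 and to control constructs. Four replicates were combined by inverse variance, and fitted temperatures were raised by 9.35 °C to match UV melts.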

A short description of data set [2]: folding enthalpy; higher = less favourable; fluorescence melt of hairpins on a sequencing array, two-state fit. As to conditions: sodium 0.088 M. In a few lines: as §1

As for GTGGTAGGAAACTACCAC (((((((....))))))), the Tm in data set [1] stood at 61.2 °C. Besides, the folding enthalpy in data set [2] is -54.9 kcal/mol.
On the same counts, the results for GCCTCGCGAAAGCAGGGC (((..((....))..))) are 60.8 °C and -20.6 kcal/mol.
For GCGAACGGAAACGTTCAC (.(((((....))))).), in that order: 46.1 °C and -14.4 kcal/mol.
Consider GTTGGAGAAATCCAAC ((((((....)))))), for which, in data set [1], the Tm was 52 °C. Also, in data set [2], the folding enthalpy is -32 kcal/mol.
For GATCGGCTGGCCGATC ((((((....)))))), in that order: 68.3 °C and -38.2 kcal/mol.
For GTGAAGGGAAACCTTCAC (((((((....))))))), in that order: 60 °C and -46.1 kcal/mol.
As to GTATCGCGAAAGCGTTAC (((.(((....))).))), in data set [1], the Tm amounted to 48.4 °C. Further, the folding enthalpy in data set [2] is -21.2 kcal/mol.
On the same counts, the results for GATCTGGCCTCAGATC ((((((....)))))) are 51.7 °C and -41.7 kcal/mol.
On the same counts, the results for GTCACCGAAAGGTTGAC ((((((....))).))) are 51.4 °C and -27 kcal/mol.
On the same counts, the results for GTGAACCGAAAGGTCCAC (((.(((....))).))) are 49.8 °C and -24.6 kcal/mol.
In the case of GTAAAGCGAAAGCTGTAC (((.(((....))).))), in data set [1], the Tm stood at 44.4 °C. In addition, the folding enthalpy in data set [2] was -20.4 kcal/mol.
GATCCCAGGGGGATC ((((((...)))))): in data set [1], the Tm was found to be 67 °C. In addition, in data set [2], the folding enthalpy was -34.7 kcal/mol.
Turning to GATCCATACATGGATC ((((((....)))))), the Tm in data set [1] was 55.8 °C. The folding enthalpy in data set [2] was -50.8 kcal/mol.
For GGTCACGAAAGTGTTACC ((((((....)))..))), in that order: 38.2 °C and -17.1 kcal/mol.
On the same counts, the results for GATCCTGGCAAGGATC ((((((....)))))) are 63.3 °C and -44.6 kcal/mol.
On the same counts, the results for GATCTGTAATCAGATC ((((((....)))))) are 48.2 °C and -37.6 kcal/mol.
GATCTTGTGGAAGATC ((((((....)))))): in data set [1], the Tm stood at 41.3 °C. Besides, the folding enthalpy in data set [2] was -29.4 kcal/mol.
On the same counts, the results for GATCGGTCTTCCGATC ((((((....)))))) are 58.9 °C and -37.2 kcal/mol.
For GTAATCGAAAGATGCTAC ((((((....)))..))), in that order: 30.2 °C and -17.3 kcal/mol.
For GTCGTTGGAAACAATGGC (.(.(((....))).).), the Tm in data set [1] came to 35 °C. Moreover, the folding enthalpy in data set [2] is -24.8 kcal/mol.
On the same counts, the results for GTCCCTCGAAAGAGGAC (((.(((....)))))) are 51.3 °C and -14 kcal/mol.
For GATCGAGAGTTCGATC ((((((....)))))), in that order: 50.5 °C and -36.7 kcal/mol.
For GCAGTGCGAAAGCGTTGC (((..((....))..))), in that order: 56.2 °C and -17.7 kcal/mol.
Turning to GCATTCCGAAAGGACTGC (((.(((....))).))), the Tm in data set [1] amounted to 50.8 °C. Moreover, in data set [2], the folding enthalpy is -22.2 kcal/mol.
On to GCCTGAGGAAACTTGGGC (((..((....))..))), for which the Tm in data set [1] was 42.3 °C. In data set [2], the folding enthalpy was -29 kcal/mol.
On the same counts, the results for GCCACGCGAAAGCGTAGC ((.((((....)))).)) are 55.8 °C and -16.9 kcal/mol.
For GGTATCCCGAAAGGGACC (((..(((....)))))), in that order: 34.8 °C and -9.73 kcal/mol.
On the same counts, the results for GATACAGGAAACTGTGTC ((.((((....)))).)) are 44.9 °C and -25.9 kcal/mol.
As to GCATTACGAAAGTATTGC (((.(((....))).))), the Tm in data set [1] was determined as 48.9 °C. For the same sequence, in data set [2], the folding enthalpy is -29.3 kcal/mol.
As to GCTCCCGAAAGGGAAGC ((((((....))).))), the Tm in data set [1] stood at 59.3 °C. Also, in data set [2], the folding enthalpy was -31.8 kcal/mol.
On the same counts, the results for GCCGCCGAAAGGCGAGGC ((((((....)))..))) are 60.6 °C and -14.4 kcal/mol.
For GCGGGGTCCGC ((((...)))), in that order: 55.5 °C and -28.7 kcal/mol.
On the same counts, the results for GCTCCTCGAAAGAGAGC (((.(((....)))))) are 49.2 °C and -30 kcal/mol.
Regarding GCTTTCGGAAACGAAAAC (.(((((....))))).), the Tm in data set [1] stood at 36.4 °C. Besides, in data set [2], the folding enthalpy is -22.4 kcal/mol.
On the same counts, the results for GATCTGGTCCAGATC ((((((...)))))) are 50.8 °C and -33.4 kcal/mol.
With GGCAGCGAAAGCTTTGCC ((((((....)))..))), the Tm in data set [1] was determined as 51.6 °C. For the same sequence, in data set [2], the folding enthalpy is -18.1 kcal/mol.
On the same counts, the results for GACCACGAAAGTGGCGTC ((((((....)))..))) are 45.6 °C and -12.5 kcal/mol.
